Measurements gathered from unrelated publications.
Compare with care: the assays were run in different laboratories.
Target: Mitogen-activated protein kinase kinase kinase kinase 2 (MAP4K2, Homo sapiens, UniProt Q12851)
Residues used in one study (Q12851 1-820): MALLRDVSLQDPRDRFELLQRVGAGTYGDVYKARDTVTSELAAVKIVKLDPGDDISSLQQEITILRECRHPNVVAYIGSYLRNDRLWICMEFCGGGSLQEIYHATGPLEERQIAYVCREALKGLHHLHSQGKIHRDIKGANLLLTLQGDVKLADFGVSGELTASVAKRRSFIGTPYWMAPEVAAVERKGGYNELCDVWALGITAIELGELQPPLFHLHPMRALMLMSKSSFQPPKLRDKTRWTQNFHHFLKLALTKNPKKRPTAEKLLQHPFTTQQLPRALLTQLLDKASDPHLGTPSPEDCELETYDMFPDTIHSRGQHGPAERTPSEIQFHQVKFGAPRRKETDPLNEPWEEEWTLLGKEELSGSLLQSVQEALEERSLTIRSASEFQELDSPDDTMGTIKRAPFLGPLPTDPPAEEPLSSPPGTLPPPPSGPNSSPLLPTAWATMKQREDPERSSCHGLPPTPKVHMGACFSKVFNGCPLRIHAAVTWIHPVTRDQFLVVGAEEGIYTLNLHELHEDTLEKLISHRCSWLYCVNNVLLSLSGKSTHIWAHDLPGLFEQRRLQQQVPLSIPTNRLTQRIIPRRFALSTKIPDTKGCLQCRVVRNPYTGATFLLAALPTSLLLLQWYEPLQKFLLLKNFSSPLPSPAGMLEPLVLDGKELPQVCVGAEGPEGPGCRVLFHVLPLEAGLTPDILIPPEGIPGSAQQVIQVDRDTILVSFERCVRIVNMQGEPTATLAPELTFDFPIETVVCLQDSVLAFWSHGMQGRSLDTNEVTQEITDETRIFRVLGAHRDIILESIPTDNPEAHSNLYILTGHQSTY

COc1cc2ncnc(Nc3ccc(F)c(Cl)c3)c2cc1OCCCN1CCOCC1
remaining signal (cell-free assay; 0.5 µM): 104%

COc1cc2ncnc(Nc3ccc(Oc4ccccc4)cc3C)c2cc1OC
inhibition (enzyme activity, inhibitor; 1 µM): 2%

O=c1nc(-c2ccccn2)sc2ccccc12
remaining binding (binding, competition with immobilised ligand; 1 µM): 100%

CNC(=O)c1cc(Oc2ccc(NC(=O)Nc3ccc(Cl)c(C(F)(F)F)c3)cc2)ccn1
inhibition (enzyme activity, inhibitor; 0.3 µM): 5%

CCc1ccccc1C(=O)Nc1n[nH]c2c(C)c(F)c(C3C(C#N)=C(C)N(C)C(C)=C3C#N)cc12
remaining binding (cell-free assay, competition with immobilised ligand; 1 µM): 100%

Cc1ccc(NC(=O)c2ccc(C)c(C(F)(F)F)c2)cc1C#Cc1nn(C2CCC(O)CC2)c2ncnc(N)c12 (centres unmarked)
remaining signal (cell-free assay; 10 µM): 49%

COc1cc(Nc2cnc(C#N)c(O[C@H](C)CN(C)C)n2)ncc1-c1cnn(C)c1
remaining activity (enzyme activity, inhibitor, radiometric; 10 µM): 56%

COc1cc(/C=C/C(=O)CC(=O)/C=C/c2ccc(O)c(OC)c2)ccc1O
activity vs control (enzyme activity, inhibitor; 1 µM): 103%

c1ccc(N2CCN(Cc3nc4ccccc4[nH]3)CC2)nc1
remaining binding (binding, competition with immobilised ligand; 1 µM): 100%

Cc1ccc(Nc2nccc(N(C)c3ccc4c(C)n(C)nc4c3)n2)cc1S(N)(=O)=O
inhibition (enzyme activity, inhibitor; 10 µM): 83%

O=C(O)[C@H]1[C@H](Cn2nnc3ccccc3c2=O)CC[C@@H]1C(=O)c1ccc(OCCC2CCOCC2)cc1
remaining binding (cell-free assay, competition with immobilised ligand; 1 µM): 100%

FC(F)(F)Oc1cccc(-c2cnc3ccc(-c4ccncc4)nn23)c1
activity vs control (enzyme activity, inhibitor, radiometric; 1 µM): 37%

Cc1cc(NC(=O)c2cccc3cc(-c4cccc5[nH]nc(N)c45)ccc23)ccc1F
activity vs control (enzyme activity, inhibitor; 0.1 µM): 88%

Cn1c(=O)n(-c2ccc(C(C)(C)C#N)cc2)c2c3cc(-c4cnc5ccccc5c4)ccc3ncc21
remaining activity (enzyme activity, inhibitor; 10 µM): 12%

CC(C)(C)c1nc(-c2cccc(NS(=O)(=O)c3c(F)cccc3F)c2F)c(-c2ccnc(N)n2)s1
remaining activity (enzyme activity, inhibitor, radiometric; 1 µM): 115%

CCN(CC)CCNC(=O)c1c(C)[nH]c(/C=C2\C(=O)Nc3ccc(F)cc32)c1C
inhibition (enzyme activity, inhibitor; 0.3 µM): 45%

CSc1cccnc1N1CCN(Cc2nc3ccccc3[nH]2)CC1
remaining binding (cell-free assay, competition with immobilised ligand; 1 µM): 100%

O=C(Nc1cnn(-c2csc(C(=O)NC3COC3)c2)c1)Nc1c(F)cccc1Cl
remaining activity (enzyme activity, inhibitor; 5 µM): 95.3%

N#CCCc1ccc2c(c1)-c1[nH]c3ccc([N+](=O)[O-])cc3c1CC(=O)N2
remaining signal (cell-free assay; 0.5 µM): 14%

COc1ccc2c(O[C@@H]3C[C@H]4C(=O)N[C@]5(C(=O)O)CC5/C=C\CCCCC[C@H](NC(=O)OC5CCCC5)C(=O)N4C3)cc(-c3csc(NC(=O)C(C)C)n3)nc2c1C (some centres unmarked)
remaining binding (cell-free assay, competition with immobilised ligand; 1 µM): 100%

Cc1cnc(NC2CCOCC2)nc1-n1cnc(C(=O)NC(CN)c2cc(F)cc(Cl)c2)c1 (centres unmarked)
remaining activity (enzyme activity, inhibitor, radiometric; 1 µM): 100%

C[C@H](c1ccnc(Nc2nc3ccc(-c4cc(N(C)C)ncn4)cc3[nH]2)c1)N1CCN(C(=O)CC(F)(F)F)CC1
remaining binding (cell-free assay, competition with immobilised ligand; 0.1 µM): 100%

CC/C(=N\NC(=O)NCc1cccc(O)c1)c1ccc(O)c(C)c1O
inhibition (enzyme activity, inhibitor; 0.1 µM): 1.4%

CC(C)(O)c1cncc(-c2nc3ccc(F)cc3n2C2CC2)c1
remaining binding (cell-free assay, competition with immobilised ligand; 1 µM): 98%

Cc1ccc(C(=O)Nc2ccc(CN3CCN(C)CC3)c(C(F)(F)F)c2)cc1C#Cc1cnc2cccnn12
remaining activity (enzyme activity, inhibitor; 23.5 nM): 4.9%

CCCOc1ccc(OC)c(F)c1C(=O)c1ccc(C(=O)N[C@@H]2CNC[C@H]2NC(=O)c2ccc3[nH]ncc3c2)cc1
remaining activity (enzyme activity, inhibitor; 10 µM): 61%
